Screening data: PubChem BioAssay, The Scripps Research Institute Molecular Screening Center
HCV NS3 hel inh – inhibitors of HCV NS3 helicase, primary screen, biochemical, Cy5 molecular beacon fluorescence. Hepatitis C virus NS3 helicase. NS3 helicase DNA unwinding. inhibition, % at 10.9 µM. 0.56% of 290,000 active. AID 1800, 2009;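 active = inhibition above the mean of all tested compounds plus 3 SD, set per campaign, cut at about 35% in these data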;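 also: 0% = DMSO wells and 100% = thioflavine S control wells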
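System: NS3 helicase fragment of HCV / Schedule: 1 h at 25 °C / Control set: DMSO alone as 0% and 110 µM thioflavine S as 100% / Reagent: Cy5/quencher beacon DNA duplex and ATP to start / Technique: Cy5 fluorescence / Replication: singlicate / Evaluation: % inhibition of end-to-start signal ratio versus controls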
ZTA DNA inh – blocks Epstein-Barr virus ZTA, an EBNA-1 counter-screen. ZTA-DNA binding, fluorescence polarization. 0.15% of 320,000 active. AID 2234. inhibition, % at 11 µM; in the data active = inhibition above about 33%
Target sequence (P03206 whole entry, looked up): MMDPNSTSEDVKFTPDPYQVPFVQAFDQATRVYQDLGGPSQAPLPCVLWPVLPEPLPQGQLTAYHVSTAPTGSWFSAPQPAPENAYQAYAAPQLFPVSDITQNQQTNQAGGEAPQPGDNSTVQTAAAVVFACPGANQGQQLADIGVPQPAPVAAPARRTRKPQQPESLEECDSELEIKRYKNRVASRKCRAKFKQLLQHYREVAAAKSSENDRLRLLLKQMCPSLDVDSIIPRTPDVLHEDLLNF
core dimer inh – inhibitors of HCV core protein dimerization, primary screen, biochemical, TR-FRET, high-throughput. TR-FRET GST/Flag-core106 dimerization, 1536-well. inhibition, % at 5 µM. 0.33% of 300,000 active. AID 1899, 2009;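 active = inhibition above the mean of all tested compounds plus 3 SD, set per screening campaign, cut at about 45% in these data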
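Assay system: Tagged HCV core106 pair (GST and Flag) | Buffer or medium: KF-containing HEPES buffer, pH 7.45, DTT, CHAPS, BSA | Also added: Eu donor and XL665 acceptor anti-tag antibodies | Dosing: One concentration, 5 µM, in 0.5% DMSO | Timing: 4 h at 22.5 °C | Technique: TR-FRET 671 and 617 nm emission | Repeats: Singlicate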
EBNA-1 inhibitor – EBNA-1 DNA-binding inhibitors, primary screen, biochemical, fluorescence polarization | inhibition, % at 14.8 µM | 0.34% of 300,000 active | AID 1950, 2009; in the data active = inhibition above about 28%
PP1 counter – PP1-alpha phosphatase inhibitors, primary screen, counter-screen for PP5 inhibitor project, biochemical, fluorescence, OMFP substrate, single point; purified PP1alpha; inhibition, % at 6.7 µM; 0.9% of 320,000 active;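 active = inhibition above the mean inhibition of all tested compounds plus 3 SD, computed separately for each screening campaign, cut at about 15% in these data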
Target sequence (P62136 whole entry, looked up): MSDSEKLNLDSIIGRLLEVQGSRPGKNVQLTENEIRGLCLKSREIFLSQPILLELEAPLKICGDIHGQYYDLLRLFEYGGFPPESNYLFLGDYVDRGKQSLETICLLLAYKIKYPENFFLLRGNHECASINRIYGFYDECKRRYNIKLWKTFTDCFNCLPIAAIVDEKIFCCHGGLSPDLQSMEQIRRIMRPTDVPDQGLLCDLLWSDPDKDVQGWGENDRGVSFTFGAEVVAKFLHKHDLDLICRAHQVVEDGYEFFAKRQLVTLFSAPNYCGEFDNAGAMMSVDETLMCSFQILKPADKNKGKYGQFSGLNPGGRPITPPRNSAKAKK
PP1 inh confirm – PP1 phosphatase inhibitors, confirmation, biochemical, fluorescence, OMFP substrate, triplicate. purified PP1alpha. AID 2358, 2010. inhibition, % at 6.7 µM. 52% of 1,900 active. shares compounds with PP1 counter;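 active = mean PP1 inhibition above a set limit taken from the earlier primary screen, cut at about 15% in these data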
PP5 counter – PP5 phosphatase inhibition by PP1 hits, confirmation, counter-screen for PP1 inhibitor project, biochemical, fluorescence, triplicate; shares compounds with PP1 counter; purified PP5c, OMFP fluorescence; inhibition, % at 6.7 µM; 4% of 1,900 active; AID 2360, 2010;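 active = mean PP5 inhibition over triplicate wells above about 9.5% taken from the earlier PP1 screen, limit read from the data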
An asterisk follows results filed as active; · = no result given. Compounds with a hit are over-represented: about 1.9% of the library has one in this group of screens.

SMILES	HCV NS3 hel inh	ZTA DNA inh	core dimer inh	EBNA-1 inhibitor	PP1 counter	PP1 inh confirm	PP5 counter
O=C(COC(=O)/C(=C/c1cccs1)c1cccs1)NC(c1ccccc1)c1ccccc1	5	-15	28	-3	20*	11	0
Cc1ccc(C(=O)C2=C(O)C(=O)N(c3ncccn3)C2c2ccc(Cl)cc2)o1 (stereo not given)	13	14	9	2	13	·	·
O=C(Nc1nnc(-c2ccc3c(c2)CCCC3)o1)c1ccccc1	20	10	19	0	23*	28*	0
Cc1ccc(-n2c(O)c(/C=N/NC(=O)C3COc4ccccc4O3)c3ccccc3c2=O)cc1 (stereo not given)	-13	5	1	-6	19*	27*	-2
CCOC(=O)c1c(NC(=O)CSc2ncccn2)sc2c1CCN(Cc1ccccc1)C2	-80	·	·	·	·	·	·
COc1ccc2c3c(cccc13)C(=O)N(O)C2=O	5	14	15	-1	26*	42*	-3
O=C1C(Cc2ccccc2)Nc2ncnc(N3CCc4ccccc4C3)c2N1Cc1ccc(Br)cc1 (stereo not given)	·	-10	17	2	20*	15	-1
CC1CCN(CC(=O)Nc2nc(-c3ccccc3)cs2)CC1	-4	-1	8	-5	-1	·	·
O=c1[nH]c(CN2CCN(S(=O)(=O)/C=C/c3ccccc3)CC2)nc2cc(Cl)ccc12	-3	-10	8	-4	2	·	·
Cc1cc(=O)[nH]c2c1cnn2Cc1ccccc1	3	-3	-2	-2	-2	·	·
O=C(O)c1cc(-c2ccc(N3CCOCC3)cc2)nn1-c1ccc(F)cc1	14	3	2	-3	42*	31*	-4
O=c1cc(-c2ccccc2)[nH]n1-c1nc2ccccc2s1	10	7	16	4	18*	8	2
CCOc1cc(C2C(C(=O)c3ccc(C)o3)=C(O)C(=O)N2CCc2ccccc2)ccc1O (stereo not given)	31	-10	13	4	33*	38*	4
O=C(NCCC1CCCCN1S(=O)(=O)c1cccs1)C(=O)Nc1ccc(F)cc1 (stereo not given)	·	-5	1	-19	-5	·	·
CCCCCCN(C(=O)CCCCCN1C(=O)NC(c2ccc(-c3ccccc3)cc2)C(C(=O)OCc2ccccc2)=C1C)C(C(=O)NCCCC)c1ccc(OCC(=O)OC)c(C(=O)OC)c1 (stereo not given)	·	4	20	-1	38*	21*	-4
c1ccc(C2=Nn3c(nnc3-c3n[nH]c4c3CCC4)SC2)cc1	1	2	7	-13	4	·	·
CC1(C)CCN2CCC(C)(C)c3c(O)ccc1c32	-58	-7	-1	5	18*	-1	7
COc1cccc(/C=N/NC(=O)CCC(=O)Nc2ccc(Br)cc2)c1	-1	5	7	-1	6	·	·
CC(=O)Nc1ccc(Nc2nc(-c3ccccc3)nc3ccccc23)cc1	-7	9	-1	5	7	·	·
N#Cc1c(-c2ccc(Cl)cc2)cc(-c2cccs2)nc1SCC(=O)O	5	13	-20	7	47*	49*	-5
COc1cnc(-c2ccccn2)nc1Sc1ccc(C)cc1	5	4	4	-16	48*	51*	-2
CCCCC1CCC(C(=O)N(CCOC)c2c(N)n(CC(C)C)c(=O)[nH]c2=O)CC1 (stereo not given)	·	4	·	·	-3	·	·
CCn1nc(NS(=O)(=O)c2ccccc2[N+](=O)[O-])c2cc3ccc(C)cc3nc21	5	0	-11	-5	-1	·	·
CN1C[C@@H]2C(c3ccc(Cl)nc3)C3(c4ccc(C#N)cc4)CC2(C3)[C@H]1c1ccccc1 (stereo not given in full)	·	17	15	-13	7	·	·
O=C(O)c1ccc(S(=O)(=O)N(Cc2ccccc2)Cc2ccccc2)cc1	14	14	11	8	-2	·	·
SMILES	HCV NS3 hel inh	ZTA DNA inh	core dimer inh	EBNA-1 inhibitor	PP1 counter	PP1 inh confirm	PP5 counter
Cc1sc2nc(SCC(=O)N3CCOCC3)[nH]c(=O)c2c1-c1ccccc1	8	6	3	-4	-7	·	·
CC(Cc1ccccc1)N1C(=O)c2cccc([N+](=O)[O-])c2C1=O (stereo not given)	-6	3	9	-20	6	·	·
COc1cnc(-c2ccccn2)nc1Oc1ccc(F)cc1F	12	-20	-4	-9	21*	23*	-2
Cc1cc(C)cc(C(=O)NC(CC(N)=O)c2ccc(N3CCC(Cc4ccccc4)CC3)c([N+](=O)[O-])c2)c1 (stereo not given)	-2	-9	-5	1	7	·	·
O=C(Nc1ccccc1Oc1cccnc1)C1CCCN(Cc2ccc(F)cc2)C1 (stereo not given)	-2	-16	-3	10	50*	-2	-3
O=C(CCc1ccccc1)N=C1SC2CS(=O)(=O)CC2N1Cc1ccc(F)cc1 (stereo not given)	8	-25	0	-5	-6	·	·
COCCNC(=O)/C(C#N)=C/C=C/c1ccccc1[N+](=O)[O-]	-10	4	-10	-5	0	·	·
CCCCn1c(N)c(N(CC(C)C)C(=O)c2cc(C)oc2C)c(=O)[nH]c1=O	-1	10	2	7	-4	·	·
Cc1ccc2nc(N3C(=O)C(O)=C(C(=O)c4ccc(C)o4)C3c3ccc(O)cc3)sc2c1 (stereo not given)	·	9	·	·	30*	21*	1
N#Cc1ccc(CSc2nnc(NC(=O)c3ccc4ncsc4c3)s2)cc1	-4	6	3	37*	24*	49*	-2
O=C1CC(=O)N(Cc2ccco2)C(=O)N1	12	22	-29	14	58*	1	1
O=C(NCC1CCCO1)c1nc(Cn2ccc([N+](=O)[O-])n2)no1 (stereo not given)	9	-19	-7	-10	21*	-5	-5
CCCn1ncc(/C=N/O)c1C	1	-9	0	-1	-4	·	·
COc1cc(C2/C(=C(\O)c3ccc4c(c3)OCCO4)C(=O)C(=O)N2Cc2ccco2)ccc1O (stereo not given)	14	-7	9	5	2	·	·
